The results in this text go back to ChEMBL document CHEMBL1157190, “Design, synthesis, and anticonvulsant activity of N-phenylamino derivatives of 3,3-dialkyl-pyrrolidine-2,5-diones and hexahydro-isoindole-1,3-diones” (Bioorg Med Chem, 2008).

The source made the active and inactive calls. The rule behind the calls is not given here.

The first series deals with Mus musculus. The series is described as follows: Neurotoxicity in ip dosed CF1 albino mouse after 4 hrs by rotarod test. In kind it is toxicity, organism-based. The note with it: in vivo. A digest of the protocol:
(§1)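 CF-1 mice given 30, 100 or 300 mg/kg ip in 0.5% methylcellulose/water, examined at 0.5 and 4 h. Rotorod test: neurotoxicity is the inability to keep equilibrium on the rod for a given time. Value is the minimum dose giving motor impairment; a dash means none at 300 mg/kg.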
`CCCC1(C)CC(=O)N(Nc2ccc(Cl)cc2)C1=O` (stereo not given) came in with an Activity of 300 mg/kg.
On the same count and under the same terms, the same measure for `CCCC1(C)CC(=O)N(Nc2ccc(Br)cc2)C1=O` (stereo not given): 300 mg/kg; for `O=C1C2CCCCC2C(=O)N1Nc1ccc(Cl)cc1Cl` (stereo not given): 300 mg/kg; for `CCC1(C)CC(=O)N(Nc2ccccc2C)C1=O` (stereo not given): 100 mg/kg.

Another series concerns Mus musculus. Nature of the series: Neurotoxicity in ip dosed CF1 albino mouse at 300 mg/kg after 4 hrs by rotarod test. The format is toxicity, organism-based. On the set-up: dose 300 mg/kg, route intraperitoneal. Particulars: in vivo. A digest of the protocol: as §1
As to `CCC1(C)CC(=O)N(Nc2ccccc2Cl)C1=O` (stereo not given), the Activity result is reported as “Not Active”.
With `O=C1C2CCCCC2C(=O)N1Nc1cccc(Cl)c1` (stereo not given), the Activity result is listed as “Not Active”.
On the same count and under the same terms, the same measure for `CCC1(CC)CC(=O)N(Nc2ccc(Br)cc2)C1=O`: “Not Active”; for `CNN1C(=O)CC(C)(C)C1=O`: “Not Active”; for `CCC1(C)CC(=O)N(Nc2ccc(C)cc2)C1=O` (stereo not given): “Not Active”.
For the molecule `CCC1(CC)CC(=O)N(Nc2ccccc2Cl)C1=O`, the Activity result is recorded as “Not Active”.
For the molecule `CCCCC1(C)CC(=O)N(Nc2ccc(Cl)cc2)C1=O` (stereo not given), the Activity result is recorded as “Not Active”.

System in the next series: not listed separately
The series is described as follows: Lipophilicity, log kw of compound by RP-HPLC. In kind it is physicochemical.
Conditions: not given
A digest of the protocol: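 RP-HPLC on a C18 end-capped column at room temperature, with UV detection at 214 nm and uracil as the unretained marker. Capacity factor k = (tr − t0)/t0, from the mean of three measurement sets. log k extrapolated to 100% water (log k = log kw − Sφ) to give log kw.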
For `CCC1(C)CC(=O)N(Nc2ccccc2Cl)C1=O` (stereo not given), the “log K” value came to 2.029.
On the same count and under the same terms, the figure for `O=C1C2CCCCC2C(=O)N1Nc1cccc(Cl)c1` (stereo not given) is 2.173; for `CCC1(CC)CC(=O)N(Nc2ccc(Br)cc2)C1=O` it is 2.221; for `CCCC1(C)CC(=O)N(Nc2ccc(Cl)cc2)C1=O` (stereo not given) it is 2.445.
For `CCCC1(C)CC(=O)N(Nc2ccc(Br)cc2)C1=O` (stereo not given), the “log K” value was 2.403.
Take `CCC1(C)CC(=O)N(Nc2ccc(C)cc2)C1=O` (stereo not given): the “log K” value is 1.928.
As for `CCC1(CC)CC(=O)N(Nc2ccccc2Cl)C1=O`, the “log K” value stood at 2.244.
Take `CCCCC1(C)CC(=O)N(Nc2ccc(Cl)cc2)C1=O` (stereo not given): the “log K” value was determined as 2.638.
Regarding `O=C1C2CCCCC2C(=O)N1Nc1ccc(Cl)cc1Cl` (stereo not given), the “log K” value was found to be 2.425.
Take `CCC1(C)CC(=O)N(Nc2ccccc2C)C1=O` (stereo not given): the “log K” value amounted to 1.864.

The subject of a further series is Mus musculus. The series is described as follows: Anticonvulsant activity in ip dosed CF1 albino mouse assessed as inhibition of subcutaneous pentylenetetrazole-induced electrical stimulus at 300 mg/kg after 0.5 hr. In kind it is functional, organism-based. On the set-up: dose 300 mg/kg.
Conditions: not given
In short, it runs like this: (§2)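 Male CF-1 mice injected intraperitoneally at 30, 100 and 300 mg/kg, suspended in 0.5% methylcellulose/water. MES or subcutaneous pentylenetetrazole challenge at 0.5 and 4 h; selected compounds also at 1 or 2 h.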
Consider `CCC1(C)CC(=O)N(Nc2ccccc2Cl)C1=O` (stereo not given), for which the result was inactive.
For the molecule `CCC1(CC)CC(=O)N(Nc2ccc(Br)cc2)C1=O`, the result was inactive.
Regarding `CNN1C(=O)CC(C)(C)C1=O`, the outcome was inactive.
Take `CCCCC1(C)CC(=O)N(Nc2ccc(Cl)cc2)C1=O` (stereo not given): the result was inactive.
Regarding `O=C1C2CCCCC2C(=O)N1Nc1ccc(Cl)cc1Cl` (stereo not given), the outcome was inactive.
Consider `CCC1(C)CC(=O)N(Nc2ccccc2C)C1=O` (stereo not given), for which the outcome was inactive.

The next series has as its system Mus musculus. The series is described as follows: Anticonvulsant activity in ip dosed CF1 albino mouse assessed as inhibition of subcutaneous pentylenetetrazole-induced electrical stimulus after 0.5 hr.
Conditions: not given
The format is functional. In short, it runs like this: as §2
Consider `O=C1C2CCCCC2C(=O)N1Nc1cccc(Cl)c1` (stereo not given), for which the Activity is 300 mg/kg.
As for `CCCC1(C)CC(=O)N(Nc2ccc(Cl)cc2)C1=O` (stereo not given), the Activity turned out to be 100 mg/kg.
With `CCCC1(C)CC(=O)N(Nc2ccc(Br)cc2)C1=O` (stereo not given), the Activity was 300 mg/kg.
`CCC1(C)CC(=O)N(Nc2ccc(C)cc2)C1=O` (stereo not given): the Activity came out at 300 mg/kg.
As for `CCC1(CC)CC(=O)N(Nc2ccccc2Cl)C1=O`, the Activity is 300 mg/kg.

In another series the test system is Mus musculus. The series is described as follows: Anticonvulsant activity in ip dosed CF1 albino mouse assessed as inhibition of maximal electroshock-induced electrical stimulus after 4 hrs. In kind it is functional.
Conditions: not given
A digest of the protocol: as §2
A general note: In the maximal electroshock model the usual endpoint is tonic extension of the hind limbs.
As for `CCCC1(C)CC(=O)N(Nc2ccc(Cl)cc2)C1=O` (stereo not given), the Activity is 300 mg/kg.
As for `CCCC1(C)CC(=O)N(Nc2ccc(Br)cc2)C1=O` (stereo not given), the Activity is 300 mg/kg.
Still for that read-out and setting: the figure for `O=C1C2CCCCC2C(=O)N1Nc1ccc(Cl)cc1Cl` (stereo not given) is 100 mg/kg.

The subject of a further series is Mus musculus. The series is described as follows: Anticonvulsant activity in ip dosed CF1 albino mouse assessed as inhibition of subcutaneous pentylenetetrazole-induced electrical stimulus at 300 mg/kg after 4 hrs. In kind it is functional, organism-based.
Conditions: not given
On the set-up: dose 300 mg/kg. A digest of the protocol: as §2
As for `CCC1(C)CC(=O)N(Nc2ccccc2Cl)C1=O` (stereo not given), the outcome was inactive.
The same measure, in the same setting: the same measure for `O=C1C2CCCCC2C(=O)N1Nc1cccc(Cl)c1` (stereo not given): “inactive”; for `CCC1(CC)CC(=O)N(Nc2ccc(Br)cc2)C1=O`: “inactive”; for `CNN1C(=O)CC(C)(C)C1=O`: “inactive”.
Regarding `CCC1(C)CC(=O)N(Nc2ccc(C)cc2)C1=O` (stereo not given), the outcome was inactive.
For `CCC1(CC)CC(=O)N(Nc2ccccc2Cl)C1=O`, the result was inactive.
The same measure, in the same setting: the same measure for `CCCCC1(C)CC(=O)N(Nc2ccc(Cl)cc2)C1=O` (stereo not given): “inactive”.
On to `O=C1C2CCCCC2C(=O)N1Nc1ccc(Cl)cc1Cl` (stereo not given), for which the outcome was inactive.
Consider `CCC1(C)CC(=O)N(Nc2ccccc2C)C1=O` (stereo not given), for which the result was inactive.

Another series concerns Mus musculus. Nature of the series: Anticonvulsant activity in ip dosed CF1 albino mouse assessed as inhibition of maximal electroshock-induced electrical stimulus after 0.5 hr. The format is functional.
Conditions: not given
In short, it runs like this:
as §2
In the case of `CCC1(C)CC(=O)N(Nc2ccccc2Cl)C1=O` (stereo not given), the Activity was determined as 300 mg/kg.
For the molecule `CCCC1(C)CC(=O)N(Nc2ccc(Cl)cc2)C1=O` (stereo not given), the Activity is 100 mg/kg.
On the same count and under the same terms, the same measure for `CCCC1(C)CC(=O)N(Nc2ccc(Br)cc2)C1=O` (stereo not given): 100 mg/kg; for `CCC1(C)CC(=O)N(Nc2ccc(C)cc2)C1=O` (stereo not given): 300 mg/kg; for `CCC1(C)CC(=O)N(Nc2ccccc2C)C1=O` (stereo not given): 300 mg/kg.

The next series has as its system Mus musculus. The series is described as follows: Anticonvulsant activity in ip dosed CF1 albino mouse assessed as inhibition of maximal electroshock-induced electrical stimulus at 300 mg/kg after 4 hrs.
Conditions: not given
On the set-up: dose 300 mg/kg. The format is functional, organism-based. In short, it runs like this:
as §2
Regarding `CCC1(C)CC(=O)N(Nc2ccccc2Cl)C1=O` (stereo not given), the result was inactive.
The same measure, in the same setting: the same measure for `O=C1C2CCCCC2C(=O)N1Nc1cccc(Cl)c1` (stereo not given): “inactive”.
On to `CCC1(CC)CC(=O)N(Nc2ccc(Br)cc2)C1=O`, for which the result was inactive.
The same measure, in the same setting: the entry for `CNN1C(=O)CC(C)(C)C1=O` is “inactive”; for `CCC1(C)CC(=O)N(Nc2ccc(C)cc2)C1=O` (stereo not given) it is “inactive”.
Take `CCC1(CC)CC(=O)N(Nc2ccccc2Cl)C1=O`: the outcome was inactive.
As to `CCCCC1(C)CC(=O)N(Nc2ccc(Cl)cc2)C1=O` (stereo not given), the outcome was inactive.
For `CCC1(C)CC(=O)N(Nc2ccccc2C)C1=O` (stereo not given), the result was inactive.

The next series has as its system Rattus norvegicus. The series is described as follows: Anticonvulsant activity in Sprague-Dawley rat assessed as protection against seizure at 30 mg/kg, po after 4 hrs by maximal electroshock test. In kind it is functional.
Conditions: not given
A digest of the protocol:
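Male Sprague–Dawley rats; compound suspended in 0.5% methylcellulose/water and given orally at a fixed 30 mg/kg, four rats per time point. MES test run at 0.25, 0.5, 1, 2 and 4 h after dosing, with motor impairment checked in parallel. Read-out: number of rats of four protected.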
As for `CCCC1(C)CC(=O)N(Nc2ccc(Cl)cc2)C1=O` (stereo not given), the outcome was inactive.
Regarding `CCCC1(C)CC(=O)N(Nc2ccc(Br)cc2)C1=O` (stereo not given), the result was inactive.

The test system of the next series is Mus musculus. Nature of the series: Anticonvulsant activity in ip dosed CF1 albino mouse assessed as inhibition of maximal electroshock-induced electrical stimulus at 300 mg/kg after 0.5 hr.
Conditions: not given
More on the design: dose 300 mg/kg. In kind it is functional, organism-based. A digest of the protocol: as §2
Regarding `O=C1C2CCCCC2C(=O)N1Nc1cccc(Cl)c1` (stereo not given), the result was inactive.
For `CCC1(CC)CC(=O)N(Nc2ccc(Br)cc2)C1=O`, the result was inactive.
Take `CNN1C(=O)CC(C)(C)C1=O`: the outcome was inactive.
`CCC1(CC)CC(=O)N(Nc2ccccc2Cl)C1=O`: the outcome was inactive.
Take `CCCCC1(C)CC(=O)N(Nc2ccc(Cl)cc2)C1=O` (stereo not given): the outcome was inactive.

The next series concerns Mus musculus. Nature of the series: Neurotoxicity in ip dosed CF1 albino mouse after 0.5 hr by rotarod test. The format is toxicity, organism-based. The note with it: in vivo. In short, it runs like this:
as §1
A general note: Falling from the rotarod earlier than controls is read as motor impairment.
`CCC1(C)CC(=O)N(Nc2ccccc2Cl)C1=O` (stereo not given) came in with an Activity of 300 mg/kg.
`O=C1C2CCCCC2C(=O)N1Nc1cccc(Cl)c1` (stereo not given) registered an Activity of 300 mg/kg.
Molecule `CCCC1(C)CC(=O)N(Nc2ccc(Cl)cc2)C1=O` (stereo not given) displayed an Activity of 100 mg/kg.
In turn, `CCCC1(C)CC(=O)N(Nc2ccc(Br)cc2)C1=O` (stereo not given) came in with an Activity of 300 mg/kg.
For the molecule `CCC1(C)CC(=O)N(Nc2ccc(C)cc2)C1=O` (stereo not given), the Activity was determined as 300 mg/kg.
`CCC1(CC)CC(=O)N(Nc2ccccc2Cl)C1=O` yielded an Activity of 100 mg/kg.
Regarding `CCCCC1(C)CC(=O)N(Nc2ccc(Cl)cc2)C1=O` (stereo not given), the Activity turned out to be 300 mg/kg.
`O=C1C2CCCCC2C(=O)N1Nc1ccc(Cl)cc1Cl` (stereo not given) returned an Activity of 300 mg/kg.
The molecule `CCC1(C)CC(=O)N(Nc2ccccc2C)C1=O` (stereo not given) showed an Activity of 100 mg/kg.

Another series relates to Mus musculus. Nature of the series: Neurotoxicity in ip dosed CF1 albino mouse at 300 mg/kg after 0.5 hr by rotarod test. The format is toxicity, organism-based. On the set-up: dose 300 mg/kg, route intraperitoneal. The note with it: in vivo. In short, it runs like this:
as §1
For the molecule `CCC1(CC)CC(=O)N(Nc2ccc(Br)cc2)C1=O`, the Activity entry was “Not Active”.
On the same count and under the same terms, the same measure for `CNN1C(=O)CC(C)(C)C1=O`: “Not Active”.
